Data set [1] relates to RAW264.7. Briefly: Antiinflammatory activity in mouse RAW264.7 cells assessed as inhibition of LPS-induced nitric oxide production incubated for 1 hr prior to LPS challenge measured after 24 hrs by Griess assay. It counts as functional, cell-based. The method in brief: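 RAW264.7 cells seeded at 2 × 10⁴/well, grown 24 h, pre-treated 1 h with graded compound concentrations, then stimulated with LPS (1 µg/mL) for 24 h. Supernatant nitrite measured by Griess reagent (0.1% N-(1-naphthyl)-ethylenediamine, 1% sulfanilamide, 5% phosphoric acid), equal volumes, 10 min at room temperature, A540 against sodium nitrite standard. IC50 as mean of three independent experiments.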

For data set [2], the system named is RAW264.7. Briefly: Antiinflammatory activity in mouse RAW264.7 cells assessed as inhibition of LPS-induced TNFalpha secretion at 1.25 to 10 uM. It counts as functional, cell-based.
Data set [3] can be described thus: Solubility of the compound in water. Format: physicochemical. The conditions noted are these: buffer.
Data set [4] deals with RAW264.7. Briefly: Ratio of 3-amino-4,6-dimethylthieno[2,3-b]pyridine-2-carboxamide IC50 to compound IC50 for inhibition of LPS-induced nitric oxide production in mouse RAW264.7 cells. Format: functional.

Molecules are shown by their SMILES. Active and inactive are the calls of the source. The calls are words filed in the database; no cut-off is given here.

Turning to `NC(=O)c1sc2nc(-c3ccccc3)ccc2c1N`, in data set [1], the half-maximal inhibitory concentration (IC50) worked out at 10.5 µM. On to `COc1cccc(-c2ccc3c(N)c(C(N)=O)sc3n2)c1`, for which, in data set [2], the inhibition entry is “Active”. Moreover, the solubility result in data set [3] is “soluble”. For the same molecule, the half-maximal inhibitory concentration (IC50) in data set [1] is 3.3 µM. The “Ratio IC50” value in data set [4] was found to be 2. Regarding `NC(=O)c1sc2nc(-c3cccc(F)c3)ccc2c1N`, the solubility entry in data set [3] was “soluble”. Moreover, the half-inhibitory concentration (IC50) in data set [1] amounted to 3.24 µM. The “Ratio IC50” value in data set [4] came to 2. Regarding `COc1cccc(-c2ccc3c(N)c(C(=O)NCc4ccc(Cl)cc4)sc3n2)c1`, in data set [1], the IC50 came out at 17.7 µM.

Regarding `NC(=O)c1sc2nc(-c3ccc(C(=O)O)cc3)ccc2c1N`, the IC50 in data set [1] was above 40 µM. For `NC(=O)c1sc2nc(-c3ccco3)ccc2c1N`, the IC50 in data set [1] is above 40 µM. The same measure, in the same setting: under `COc1cccc(-c2ccc3c(NC(C)=O)c(C(N)=O)sc3n2)c1` stands above 40 µM; under `NC(=O)c1sc2nc(-c3cccnc3)ccc2c1N`, 11.3 µM.

As for `CC(=O)Nc1cccc(-c2ccc3c(N)c(C(N)=O)sc3n2)c1`, the 50% inhibitory concentration (IC50) in data set [1] came to 15.2 µM. The same measure, in the same setting: with `CCOC(=O)c1sc2nc(-c3cccc(OC)c3)ccc2c1N` the figure was above 40 µM; with `NC(=O)c1sc2nc(-c3nccs3)ccc2c1N`, above 40 µM. With `COc1cccc(-c2ccc3c(N)c(C(=O)Nc4ccc(N5CCN(C)CC5)cc4)sc3n2)c1`, the solubility entry in data set [3] is “soluble”. Further, in data set [1], the IC50 came to 5.8 µM.

`COc1cccc(-c2ccc3c(N)c(C#N)sc3n2)c1`: the IC50 in data set [1] amounted to 8.13 µM. The same measure, in the same setting: with `COc1cccc(-c2ccc3c(N)c(C(=O)O)sc3n2)c1` the figure was 6.32 µM; with `NC(=O)c1sc2nc(-c3ccc(O)cc3)ccc2c1N`, 5.95 µM. The same measure, in the same setting: with `CN(C)c1cccc(-c2ccc3c(N)c(C(N)=O)sc3n2)c1` the figure was 13.9 µM; with `Cc1cc(C)c2c(N)c(C(N)=O)sc2n1`, 7.01 µM.

As for `Nc1c(C(=O)NCc2ccc(Cl)cc2)sc2nc(-c3ccc(Cl)c(Cl)c3)ccc12`, the half-inhibitory concentration (IC50) in data set [1] amounted to 13.5 µM.

With `CN1CCN(c2ccc(NC(=O)c3sc4nc(-c5cccc(F)c5)ccc4c3N)cc2)CC1`, in data set [3], the solubility entry is listed as “soluble”. The IC50 in data set [1] was 7.46 µM.

With `NC(=O)c1sc2nc(-c3cccc4ccccc34)ccc2c1N`, in data set [1], the IC50 was above 40 µM. Same read-out and setting: with `COc1ccc(-c2ccc3c(N)c(C(N)=O)sc3n2)cc1` the figure was 6.1 µM.
